Results on three compounds are retold here after ChEMBL document CHEMBL3124882, “Semi-synthesis of acylated triterpenes from olive-oil industry wastes for the development of anticancer and anti-HIV agents” (Eur J Med Chem, 2014).

Experiment [1] deals with B16-F10. The experiment in a line: Induction of ROS generation in mouse B16F10 cells at IC50 to 2 X IC50 after 72 hrs by rhodamine123/propidium iodide staining-based FACS analysis. The experiment is classed as functional, cell-based. The essentials: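 B16F10 cells, 11·10^4 per well, treated 72 h at IC50 or 2×IC50, then given fresh medium with dihydrorhodamine 123 at a final 5 µg/mL for 30 min. Cells washed, resuspended in PBS and read by flow cytometry for Rh123 and PI fluorescence (excitation 500 nm, emission 536 nm). Rh123+ cells scored ROS-positive regardless of PI. Three experiments in duplicate, mean ± S.E.M.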

Experiment [2] deals with B16-F10. Description: Induction of apoptosis in mouse B16F10 cells assessed as necrotic cells at 2 X IC50 after 72 hrs by annexin V-FITC/propidium iodide staining-based FACS analysis (reference value: 4.0 +/- 0.6%). In kind it is functional. (A flow cytometer gives signals particle by particle.)
In experiment [3] the test system is B16-F10. Description: Induction of apoptosis in mouse B16F10 cells assessed as necrotic cells at IC50 after 72 hrs by annexin V-FITC/propidium iodide staining-based FACS analysis (reference value: 4.0 +/- 0.6%). The experiment is classed as functional.
Experiment [4] has as its system B16-F10. Description: Induction of apoptosis in mouse B16F10 cells assessed as total apoptotic cells at 2 X IC50 after 72 hrs by annexin V-FITC/propidium iodide staining-based FACS analysis (reference value: 13.7 +/- 2.7%). In kind it is functional.
In experiment [5] the test system is B16-F10. The experiment in a line: Induction of apoptosis in mouse B16F10 cells assessed as total apoptotic cells at IC50 after 72 hrs by annexin V-FITC/propidium iodide staining-based FACS analysis (reference value: 13.7 +/- 2.7%). In kind it is functional.
Experiment [6] relates to B16-F10. Description: Induction of apoptosis in mouse B16F10 cells assessed as late apoptotic cells at 2 X IC50 after 72 hrs by annexin V-FITC/propidium iodide staining-based FACS analysis (reference value: 9.8 +/- 2.2%). In kind it is functional.
Experiment [7] deals with B16-F10. The experiment in a line: Induction of apoptosis in mouse B16F10 cells assessed as late apoptotic cells at IC50 after 72 hrs by annexin V-FITC/propidium iodide staining-based FACS analysis (reference value: 9.8 +/- 2.2%). In kind it is functional.
In experiment [8] the test system is B16-F10. Description: Induction of apoptosis in mouse B16F10 cells assessed as early apoptotic cells at 2 X IC50 after 72 hrs by annexin V-FITC/propidium iodide staining-based FACS analysis (reference value: 3.9 +/- 0.4%). In kind it is functional.
The test system of experiment [9] is B16-F10. Description: Induction of apoptosis in mouse B16F10 cells assessed as early apoptotic cells at IC50 after 72 hrs by annexin V-FITC/propidium iodide staining-based FACS analysis (reference value: 3.9 +/- 0.4%). The experiment is classed as functional.
Experiment [10] deals with B16-F10. The experiment in a line: Induction of apoptosis in mouse B16F10 cells assessed as normal cells at IC50 after 72 hrs by annexin V-FITC/propidium iodide staining-based FACS analysis (reference value: 77.9 +/- 1.5%). The experiment is classed as functional.
Experiment [11] concerns B16-F10. The experiment in a line: Cytotoxicity against mouse B16F10 cells after 72 hrs by MTT assay. In kind it is functional, cell-based. The conditions noted are these: B16-F10, 72 h. In short, it runs like this:
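B16F10 cells (DMEM, 2 mM glutamine, 10% heat-inactivated FCS, penicillin/streptomycin; subconfluent) seeded at 11·10^3 per well and exposed to 0–80 µg/mL for 72 h. Compounds were diluted from a 10 mg/mL stock in 50% DMSO/PBS. MTT 0.5 mg/mL for 2 h, formazan dissolved in DMSO, absorbance at 550 nm. Viability is relative to untreated controls; IC50 from four assays of six replicates, mean ± S.E.M.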
On the technique in general: Tetrazolium assays rely on reduction of a dye to a coloured formazan, in cell work by metabolically active cells.

Experiment [12] has as its system B16-F10. Description: Induction of apoptosis in mouse B16F10 cells assessed as normal cells at 2 X IC50 after 72 hrs by annexin V-FITC/propidium iodide staining-based FACS analysis (reference value: 77.9 +/- 1.5%). The experiment is classed as functional.
Experiment [13] deals with Protease (Human immunodeficiency virus 1, UniProt Q9YQ12). Description: Inhibition of HIV1 recombinant protease expressed in Escherichia coli using Abz-Ala-Arg-Val-Nle-Tyr(NO2)-Glu-Ala-Nle-NH2 as substrate by FRET assay.

The structures appear in SMILES notation. Activity calls are given as the source filed them. The rule behind the calls is not given here.

Protease, sequence (Q9YQ12 whole entry): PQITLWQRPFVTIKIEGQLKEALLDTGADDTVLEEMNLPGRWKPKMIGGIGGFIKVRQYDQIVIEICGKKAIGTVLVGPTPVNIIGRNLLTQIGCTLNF

The term IC50 denotes the concentration needed to halve the response being measured. Take `CC1(C)CC[C@]2(C(=O)OCc3ccccc3)CC[C@]3(C)C(=CC[C@@H]4[C@@]5(C)C[C@@H](OC(=O)c6ccccc6C(=O)O)[C@H](O)C(C)(C)[C@@H]5CC[C@]43C)[C@@H]2C1`: the result in experiment [1] was inactive. Further, the Activity stood at 7.5% in experiment [2]; 2.5% in experiment [3]; 89.7% in experiment [4]; 64.7% in [5]; 46.2% in experiment [6]; 22.5% in experiment [7]. Further, the Activity in experiment [8] was found to be 43.6%; in experiment [9], 42.2%; in experiment [10] it was 32.8%; in experiment [12], 2.9%. The figures for the IC50 in [11] and in [13] were 73.2 µM and 0.8 µM, respectively.

With `CC(=O)O[C@H]1CC[C@]2(C)[C@H]3CC=C4[C@@H]5CC(C)(C)CC[C@]5(C(=O)O)CC[C@@]4(C)[C@]3(C)CC[C@H]2C1(C)C` [ACETYL OLEANOLIC ACID], the result in experiment [1] was Active. In addition, the Activity stood at 5.7% in experiment [2]; 5.8% in [3]; 48% in experiment [4]; 54.7% in experiment [5]; 33.4% in [6]; 40.3% in experiment [7]. In addition, the Activity in experiment [8] is reported as 14.6%; in experiment [9] it was 14.4%; in experiment [10], 39.5%; in experiment [12], 46.3%. For the same compound, the figures for the IC50 in experiment [11] and in experiment [13] were 64.7 µM and 3.4 µM, respectively.

Turning to `CCCCCC(=O)O[C@@H]1C[C@]2(C)[C@H]3CC=C4[C@@H]5CC(C)(C)CC[C@]5(C(=O)O)CC[C@@]4(C)[C@]3(C)CC[C@H]2C(C)(C)[C@H]1O`, the outcome in [1] was Active. The Activity in experiment [2] was determined as 1.1%; in [3], 3.9%; in experiment [4], 80.2%; in experiment [5] it was 61.4%; in [6], 17.5%; in [7] it was 19%. Also, the Activity is on record as 62.7% in experiment [8], 42.4% in experiment [9], 34.8% in experiment [10] and 18.9% in experiment [12]. In addition, the values for the IC50 in experiment [11] and in experiment [13] were 34.6 µM and 124 µM, respectively.
